Screens deposited in PubChem by Sanford-Burnham Center for Chemical Genomics.
APJ ag: agonists of human apelin receptor APJ, primary screen, CHO-K1 cells, PathHunter beta-arrestin, luminescence. P35414. 0% DMSO wells, 100% apelin. activation, % at 20 µM. hit rate 0.11% among 330,000;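 active = activation more than six SD over the plate average, tested at 20 µM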;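 note: 0% = DMSO alone and 100% = apelin-13 at 10 nM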
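Assay system: engineered CHO-K1 APJ arrestin reporter cells; Amount: 1000 CHO-K1 reporter cells seeded per well; Dosing: one dose, 20 µM compound, 1% DMSO; Times: compound stimulation 90 min at 25 °C, detection 60 min; Measured by: luminescent beta-gal fragment complementation, chemiluminescent substrate; Read-out: APJ–arrestin association signal; Controls: DMSO vs Apelin-13 10 nM.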
APJ antagonist: antagonists of human apelin receptor APJ, primary screen, CHO-K1 cells, beta-arrestin complementation, luminescence | inhibition, % at 20 µM | hit rate 0.32% among 330,000 | AID 2521, 2010;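 active = inhibition above about 40% at 20 µM, limit read from the data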;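 note: cells challenged with 10 nM apelin-13 agonist together with compound; plate controls were apelin-13 plus DMSO wells for no effect and DMSO wells lacking apelin-13 for full effect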
CXCR6 block: CXCR6 receptor inhibitors, primary screen, cell-based, beta-arrestin, luminescence, CHO-K1 PathHunter, 1536-well; inhibition, % at 20 µM; hit rate 0.36% among 360,000; AID 602244, 2012; in the data active = inhibition above about 34%, passing the limit was not always enough;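 note: antagonist mode with CXCL16 agonist at 10 nM final; 0% = 10 nM CXCL16 with DMSO and 100% = unstimulated wells without agonist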
Target sequence (O00574 whole entry, looked up): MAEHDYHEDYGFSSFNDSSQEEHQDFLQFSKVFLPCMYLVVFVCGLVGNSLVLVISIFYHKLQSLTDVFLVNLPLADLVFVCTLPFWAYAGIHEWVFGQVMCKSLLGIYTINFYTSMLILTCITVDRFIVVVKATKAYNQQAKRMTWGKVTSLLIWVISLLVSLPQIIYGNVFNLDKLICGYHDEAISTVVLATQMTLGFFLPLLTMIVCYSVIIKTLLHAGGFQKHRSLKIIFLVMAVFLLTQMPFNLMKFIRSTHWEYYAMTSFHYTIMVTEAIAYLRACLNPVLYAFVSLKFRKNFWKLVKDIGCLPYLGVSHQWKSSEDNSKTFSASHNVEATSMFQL
CCR6 antag: CCR6 receptor antagonists, primary screen, cell-based, CHO-K1, luminescence, beta-arrestin, uHTS; AID 493098, 2011; inhibition, % at 20 µM; C-C chemokine receptor type 6 (Homo sapiens), P51684; CHO-K1 CCR6 PathHunter beta-arrestin, CCL20-stimulated; hit rate 0.49% among 340,000;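 active = compounds whose inhibition of the agonist-driven luminescence signal at 20 µM reaches about 50%, limit read from the data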;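 note: cells stimulated with CCL20 at 14 nM final; plate controls were DMSO with CCL20 for no effect and DMSO without agonist for full effect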
Target sequence (P51684 whole entry, looked up): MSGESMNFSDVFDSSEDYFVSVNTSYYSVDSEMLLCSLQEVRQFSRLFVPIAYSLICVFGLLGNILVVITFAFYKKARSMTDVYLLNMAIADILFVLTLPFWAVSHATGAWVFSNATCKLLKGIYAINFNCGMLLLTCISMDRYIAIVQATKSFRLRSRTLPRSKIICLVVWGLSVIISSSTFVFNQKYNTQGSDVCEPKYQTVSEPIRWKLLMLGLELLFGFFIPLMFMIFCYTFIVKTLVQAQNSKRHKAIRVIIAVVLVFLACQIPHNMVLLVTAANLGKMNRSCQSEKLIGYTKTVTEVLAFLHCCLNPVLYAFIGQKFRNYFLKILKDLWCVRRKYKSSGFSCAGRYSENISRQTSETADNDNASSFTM
EBI2 antag: EBI2 receptor antagonists, beta-arrestin recruitment, primary screen, cell-based, luminescence, 7a,25-OHC stimulation, uHTS. G-protein coupled receptor 183 (Homo sapiens), P32249. 7a,25-OHC stimulated. inhibition, % at 5 µM. hit rate 0.81% among 360,000; in the data active = inhibition above about 38%;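 note: enzyme fragment complementation signal reports receptor beta-arrestin coupling in cells; 0% = agonist plus DMSO wells and 100% = wells without agonist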
EBI2 antag conf: EBI2 antagonist hit retest, beta-arrestin, confirmation, cell-based, single concentration, luminescence, 7a,25-OHC stimulation; shares compounds with EBI2 antag; 7a,25-OHC antagonism; inhibition, % at 5 µM; hit rate 29% among 2,400;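 active = inhibition of at least 50%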
EBI2 agonist: EBI2 agonist activity of antagonist hits, confirmation, counter-screen for EBI2 antagonist project, cell-based, single concentration, agonist mode, luminescence. shares compounds with EBI2 antag. EBI2-expressing cells, 60 min; 0% vehicle, 100% 7α,25-dihydroxycholesterol control. activation, % at 5 µM. 2,400 tested, under 10 active;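 active = activation of at least 50%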
bGal cs: E. coli beta-galactosidase enzyme inhibition, confirmation, counter-screen for EBI2 antagonist project, biochemical, luminescence, single concentration. inhibition, % at 5 µM. shares compounds with EBI2 antag. purified beta-galactosidase, luminescent Galacton Star, 15 min. hit rate 1% among 2,400;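 active = replicate-average signal at least 3 plate SD below neutral wells, shown as high inhibition, flagging enzyme-inhibiting false positives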;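 note: 0% = DMSO wells with enzyme and 100% = wells lacking enzyme; higher means stronger loss of beta-gal luminescence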
* hit, by the source's call; · = no result shown. Shown are actives, neighbours in structure and some others; about 1.5% of the full set was active somewhere.

SMILES	APJ ag	APJ antagonist	CXCR6 block	CCR6 antag	EBI2 antag	EBI2 antag conf	EBI2 agonist	bGal cs
COc1ccccc1OCCNC(=O)C(c1ccccc1)c1ccccc1	0.4	16.5	5.0	-3.3	8.2	·	·	·
Cc1cc(C)c(S(=O)(=O)N2CCN(C(=O)C3COc4ccccc4O3)CC2)c(C)c1 (stereo not drawn)	-1.6	15.0	14.8	14.6	88.3*	70.8*	5.6	2.5
Cc1cccc(NCc2ccc(O)c3ncccc23)c1C	-4.1	-1.5	-0.5	0.9	-7.7	·	·	·
Cc1nc(CS(=O)(=O)c2ccc(Cl)cc2)cc(Sc2ccc(Cl)cc2)n1	-5.3	0.0	-1.2	0.5	73.2*	62.4*	-0.2	11.2
COc1ccc(OCC(=O)N2CCN(c3cccc(C(F)(F)F)c3)CC2)cc1	7.2	6.0	10.1	22.4	70.0*	51.3*	-1.9	-12.4
CCSc1ccc(-c2nn(-c3ccccc3)cc2/C=C(/C#N)C(=O)NC)cc1	·	·	-4.3	4.3	-4.9	·	·	·
O=C(COc1ccccc1F)N1CCN(S(=O)(=O)/C=C/c2ccccc2)CC1	-2.8	-5.4	-13.1	3.2	54.5*	26.6	1.1	1.6
CCN1C(=O)[C@H]2[C@@H](c3ccc(Cl)cc3)N3C(=O)CN(CCOC)C(=O)[C@@]3(Cc3ccccc3)[C@H]2C1=O	-1.1	-42.8	-4.9	-7.2	3.4	·	·	·
NC(=O)NNc1ncc(C(F)(F)F)cc1Cl	-3.7	4.0	-4.5	9.8	-10.1	·	·	·
COc1ccc(OCC(=O)N2CCN(c3cccc(Cl)c3)CC2)cc1	1.9	0.5	3.7	8.3	86.1*	71.1*	-0.6	-13.7
Cc1nc2ccc(NC(=O)c3ccc(Cl)c([N+](=O)[O-])c3)cc2s1	-1.9	-15.1	0.7	2.8	5.3	·	·	·
COc1ccccc1N1CCN(C(=O)c2cc3cc(Cl)ccc3[nH]2)CC1	1.9	-12.3	-8.5	-12.3	89.4*	72.8*	0.1	-9.8
Cc1cnc(NC(=O)Cc2cccs2)s1	-0.1	1.9	-8.0	4.0	-3.0	·	·	·
Cc1nnc(SCC(=O)Nc2cccc(S(=O)(=O)N3CCCC3)c2)n1C1CC1	·	·	-3.2	·	-1.0	·	·	·
COc1ccc(C(=O)NCCOc2ccccc2Cl)c(OC)c1OC	-3.3	-6.2	-14.6	16.4	3.5	·	·	·
CCOC(=O)N1CCN(C(=O)/C=C/c2cccc([N+](=O)[O-])c2)CC1	0.8	2.1	-5.7	7.6	48.4*	26.0	-0.7	-11.4
C[C@H](NC(=O)c1ncn2c1C(=O)N[C@@H](C)C2)C(=O)OC(C)(C)C	·	·	3.1	·	-6.6	·	·	·
Cc1ccccc1NC(=S)NC1(C)CCS(=O)(=O)C1 (stereo not drawn)	-2.1	7.4	-10.2	2.6	-0.7	·	·	·
Clc1cc(Cl)c(OCCCCn2cncn2)c(Cl)c1	0.0	6.1	-5.0	0.6	0.0	·	·	·
COc1ccc([C@H]2CC(=O)C=C(c3ccc(SC)cc3)C2)cc1	-5.2	9.8	10.2	20.5	71.1*	47.2	0.1	-11.1
O=C(c1cc2cc(Cl)ccc2[nH]1)N1CCN(Cc2ccc3c(c2)OCO3)CC1	7.8	-20.0	-25.1	6.9	95.5*	85.4*	-0.6	-16.6
COc1ccc(N2CC(C(=O)Nc3ccc(S(=O)(=O)N4CCCC4)cc3)CC2=O)cc1 (stereo not drawn)	-0.1	8.7	0.0	6.0	50.1*	16.6	-0.3	-11.5
CCN1CCN(CC(O)COc2cccc(OC)c2)CC1 (stereo not drawn)	-0.2	12.1	-4.2	-9.0	-11.7	·	·	·
Cc1cc2nc(-c3ccc(SCc4ccccc4C#N)nc3)[nH]c2cc1C	3.9	-17.8	6.2	7.7	50.0*	36.9	-0.8	8.6
COc1ccc([C@H]2CC(=O)C=C(c3ccc4cc[nH]c4c3)C2)cc1	-0.5	6.0	-3.2	17.7	48.5*	36.2	0.1	6.4
SMILES	APJ ag	APJ antagonist	CXCR6 block	CCR6 antag	EBI2 antag	EBI2 antag conf	EBI2 agonist	bGal cs
COc1ccc(C2=CC(=O)C[C@H](c3ccc(OC)cc3)C2)cc1	-4.6	1.3	-0.2	-3.5	53.8*	44.2	-0.9	-8.5
CCOCCSc1n[nH]c(=O)n1CCc1ccccc1	-1.6	-4.4	4.3	2.5	6.7	·	·	·
CC(C)COC(=O)C(C#N)c1nc2ccccc2nc1N1CCN(Cc2ccccc2)CC1 (stereo not drawn)	4.5	3.6	15.6	24.6	46.0*	33.5	-0.5	7.0
Cc1ccc(-c2nnc(N3CCN(C(=O)COc4ccccc4)CC3)c3ccccc23)cc1	-1.4	14.9	2.6	15.8	86.2*	53.0*	-0.5	-9.3
COC(=O)c1ccc(N2CCN(C)CC2)c(NC(=O)c2cccs2)c1	-4.1	-2.1	0.1	20.3	-4.7	·	·	·
COc1ccc(N2CCN(C(=O)c3csc4ccccc34)CC2)cc1	-4.3	8.9	-1.5	14.9	53.0*	39.3	-0.2	9.6
COc1ccc(-c2nc3ccc(C)cn3c2NCc2ccccc2)cc1SC1CCCCC1	24.6	-12.4	6.8	9.6	-27.6	·	·	·
COc1ccc(-c2nnc(C3CCN(S(=O)(=O)c4ccccc4)CC3)o2)cc1	-2.0	7.3	-4.9	-0.5	47.4*	19.8	-0.3	-6.8
O=C(/C=C/c1ccc([N+](=O)[O-])cc1)N1CCN(S(=O)(=O)c2cccs2)CC1	1.0	-33.7	-1.2	-11.1	92.6*	63.3*	0.7	2.9
OC(c1ccc(F)cc1)c1nc(-c2cncnc2)cs1 (stereo not drawn)	·	·	2.2	·	0.2	·	·	·
